Measurements from article PMC8220551 (International Journal of Pharmaceutics: X, 2021).

Experiment: Permeation study in Kerski diffusion cells with PermeaPad biomimetic barrier
Format: in vitro ADME
Details: in the investigated time interval (up to 60 min), pH 7.4, 37 °C
In short: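 Drug-loaded minitablets, composite films or solutions (0.2 mg per 0.64 cm2) placed in donor; composites applied to buffer-moistened membrane. Acceptor: 10 mM dipotassium hydrogen phosphate, pH 7.4, stirred 350 rpm, 37 °C. Samples at 5, 10, 15, 20, 25, 30, 40, 50, 60 min with medium replacement. Quantified by HPLC with fluorescence detection (excitation 278 nm); mean ± SD, n = 3.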

cumulative drug concentration permeated: ~2.6 μg/cm^2
SMILES: NC(=O)CC[C@@H]1NC(=O)[C@H](Cc2ccccc2)NC(=O)[C@H](Cc2ccc(O)cc2)NC(=O)CCSSC[C@@H](C(=O)N2CCC[C@H]2C(=O)N[C@H](CCCN=C(N)N)C(=O)NCC(N)=O)NC(=O)[C@H](CC(N)=O)NC1=O [DDAVP, 1-desamino-8-D-arginin-vasopressin]
